Hits are enriched below; roughly 2% of the tested compounds scored in any of these assays.
IMP-1 inh = IMP-1 metallo-beta-lactamase inhibitors, primary screen, biochemical, epi-absorbance readout, Pseudomonas aeruginosa enzyme | purified IMP-1, nitrocefin hydrolysis, epi-absorbance fluorescence | 290,000 compounds, 0.45% hits | metallo-beta-lactamase IMP-1 (Pseudomonas aeruginosa) | inhibition, % at 5.6 µM;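 active = inhibition above the mean plus 3 SD of all compounds in the same screening run, cut at about 4.5% in these data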;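 also: 0% = IMP-1 with DMSO and 100% = DMSO wells lacking enzyme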
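Assay system: purified recombinant IMP-1 beta-lactamase. Input: IMP-1 0.2 nM before substrate addition. Buffer or medium: Zinc- and detergent-supplemented HEPES buffer, pH 7.1. Schedule: 25 °C, 15 min preincubation, 25 min reaction. Signal: Epi-absorbance fluorescence, 480 nm excitation, 530 nm emission. Evaluation: percent inhibition from optical density relative to buffer-blank wells.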
PvdQ inh = P. aeruginosa PvdQ acylase inhibitors, primary screen, biochemical, fluorescence, plate reader and imaging, single point; PvdQ acylase [Pseudomonas aeruginosa LESB58]; purified PvdQ acylase; inhibition, % at 10 µM; 340,000 compounds, 0.063% hits; AID 488965, 2010; in the data active = inhibition above about 30%, passing the limit was not always enough;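 also: 0% = vehicle neutral wells and 100% = reference inhibitor wells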
VIM-2 inh = VIM-2 metallo-beta-lactamase inhibitors, primary screen, biochemical, epi-absorbance readout, Pseudomonas aeruginosa enzyme. purified VIM-2, nitrocefin hydrolysis, epi-absorbance fluorescence. inhibition, % at 5.6 µM. 290,000 compounds, 0.89% hits. AID 1527, 2009;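 active = inhibition above the mean of all tested compounds plus 3 SD, cutoff set per screening run, cut at about 7.5% in these data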;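 also: red hydrolysis product quenches plate fluorescence so inhibitors raise well fluorescence; 0% = enzyme with DMSO and 100% = DMSO without enzyme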
ATG4B inhibitor = ATG4B protease inhibitors, primary screen, biochemical, fluorescence, uHTS; 340,000 compounds, 0.51% hits; ATG4B cleavage of LC3-PLA2, NBD-HPC fluorescence, 1 h; inhibition, % at 8.33 µM; AID 504462, 2011; in the data active = inhibition above about 40%
Target sequence (Q9Y4P1 whole entry, looked up): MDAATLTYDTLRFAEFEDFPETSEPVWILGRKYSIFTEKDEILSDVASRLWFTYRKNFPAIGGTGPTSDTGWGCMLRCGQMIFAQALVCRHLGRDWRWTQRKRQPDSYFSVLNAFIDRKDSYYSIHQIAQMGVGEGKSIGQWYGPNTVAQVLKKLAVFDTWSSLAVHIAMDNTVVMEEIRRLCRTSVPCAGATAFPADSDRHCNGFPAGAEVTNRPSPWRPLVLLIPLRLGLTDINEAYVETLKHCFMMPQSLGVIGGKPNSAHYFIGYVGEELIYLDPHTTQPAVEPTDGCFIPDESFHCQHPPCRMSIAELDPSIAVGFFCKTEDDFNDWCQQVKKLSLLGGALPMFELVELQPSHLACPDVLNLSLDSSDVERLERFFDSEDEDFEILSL
HKDC1 inhibitor = HKDC1 hexokinase inhibitors, primary screen, biochemical, fluorescence, uHTS | Q2TB90 | recombinant HKDC1, G6PDH/diaphorase resazurin coupled fluorescence | inhibition, % at 20 µM | 340,000 compounds, 0.16% hits;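 active = inhibition above about 35% when tested at 20 µM, limit read from the data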;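 also: plate controls were DMSO wells with enzyme for no effect and DMSO wells lacking enzyme for full effect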
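Incubation: 90 min at room temperature in dark / Material: recombinant HKDC1 (HK5) hexokinase enzyme, produced in-house / Quantity: enzyme 5 µg/mL final / Compound: one dose of 20 µM, 1% DMSO / Reagent: glucose and ATP substrates / Buffer or medium: Tris pH 8.0 buffer with MgCl2, Tween-20, BSA, BME / Technique: resorufin fluorescence at 613 nm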
beta cell repl = inducers of MIN6 beta-cell proliferation, primary screen, ATP luminescence, uHTS. 330,000 compounds, 0.29% hits. AID 2380, 2010. proliferation, % at 10 µM. MIN6 cells proliferation, ATPlite luminescence, 48 h; cells starved in 0.2% serum; 100% = growth in 10% serum;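 active = compounds whose signal lies at least 3.5 SD above the mean of all wells on their plate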;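 also: 0% = DMSO-treated cells in low-serum medium and 100% = 10% serum control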
HKDC1 act conf2 = HKDC1 hexokinase activators, confirmation, biochemical, single concentration; shares compounds with HKDC1 inhibitor; recombinant HKDC1, G6PDH/diaphorase resazurin fluorescence; hits give low values; inhibition, % at 20 µM; 740 compounds, 14% hits; AID 504708, 2011;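 active = inhibition at or below a set negative limit, negative inhibition meaning the enzyme was activated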
ATG4B conf = ATG4B protease inhibitors, retest, confirmation, biochemical, fluorescence, single concentration; shares compounds with ATG4B inhibitor; ATG4B protease fluorescent substrate cleavage assay; inhibition, % at 8.33 µM; 320 compounds, 92% hits; AID 504757, 2011; in the data active = inhibition above about 39%
PLA2 ctr = PLA2 enzyme inhibition, counter-screen for ATG4B inhibitor project, biochemical, single concentration, uHTS hits; shares compounds with ATG4B inhibitor; AID 588402, 2011; inhibition, % at 8.33 µM; 1,600 compounds, 66% hits; purified PLA2, NBD-C6-HPC fluorescence, 45 min; in the data active = inhibition above about 50%
Active calls of the source: *; nt = no result given.

SMILES	IMP-1 inh	PvdQ inh	VIM-2 inh	ATG4B inhibitor	HKDC1 inhibitor	beta cell repl	ATG4B conf	PLA2 ctr	others
COc1ccc(C)c(-n2c(=O)n(Cc3ccccc3)c(=O)c3[nH]cnc32)c1	-4	nt	-4	5	-5	1	nt	nt
Cc1ccccc1NC1=C/C(=N\S(=O)(=O)c2ccc(C(=O)O)cc2)c2ccccc2C1=O	-1	-1	0	59*	70*	0	37	28	HKDC1 act conf2=71
Cc1cc(NC(=O)Cc2ccccc2)ccc1NC(=O)c1cccs1	-1	-10	1	-6	1	-2	nt	nt
CCOc1ccc2nc3cc(N=Nc4ccc(N)nc4N)ccc3c(N)c2c1	nt	23	nt	54*	37*	nt	nt	69*	HKDC1 act conf2=-31
O=C(NCc1ccc(F)cc1)Nc1ccc(Cl)cc1	-3	-5	-7	46*	-4	-1	nt	54*
Cc1cccc(C(=O)NNC(=O)c2ccccc2)c1	0	-10	3	-12	-5	0	nt	nt
CCc1ccc(Oc2nnnn2-c2ccc(C(N)=O)cc2)cc1	-1	-7	-2	60*	-3	1	nt	91*
O=C1/C(=C\c2cc([N+](=O)[O-])ccc2O)SC(=S)N1Cc1ccc(Cl)cc1	4	0	4	52*	8	nt	nt	51*
O=C(c1c[nH]c(C(=O)C(Cl)(Cl)Cl)c1)c1c(F)cccc1F	-2	0	-1	-2	38*	-3	nt	nt	HKDC1 act conf2=14
Cn1c2c(c(=O)n(C)c1=O)C(c1cccc(Br)c1)C1C(=O)c3ccccc3C1=N2 (stereo not drawn)	-2	nt	1	nt	nt	nt	nt	nt
O=C(/C=C/c1ccc(Cl)cc1)N1CCN(c2c(Cl)cccc2[N+](=O)[O-])CC1	-2	-5	-7	44*	-7	-5	nt	47
Cc1cccc(CNc2ncnc3ccc(-c4ccccc4Cl)cc23)c1	nt	-18	nt	51*	-4	-6	nt	52*
Cc1nn(CCC(N)=O)c2nc(-c3cccs3)cc(C(F)(F)F)c12	-2	-11	1	86*	-15	0	nt	84*
O=C(O)c1ccc(S(=O)(=O)/N=C2\C=C(Nc3ccccc3F)C(=O)c3ccccc32)cc1	-3	-11	0	77*	81*	-4	nt	75*	HKDC1 act conf2=76
COc1ccc(/C=C2/C(=O)N(Cc3ccccc3)N=C2C)cc1	-3	-3	-3	2	15	0	nt	nt
CCCCOc1ccc(C(=S)N2CCC(C(N)=O)CC2)cc1	-3	2	2	82*	-7	-2	nt	84*
Cc1cc(C(=O)Nc2ccc(Br)cn2)sc1C	nt	-8	nt	22	-1	2	nt	nt
O=C(O)c1cc(-c2ccco2)nn1-c1cccc(Cl)c1	-3	-10	-1	17	4	0	nt	nt
Cc1cccc(N2C(=S)NC3c4cc(Cl)ccc4OC2(C)C3C(=O)N(C)C)c1 (stereo not drawn)	-3	3	-5	5	0	7	nt	nt

Compound activity deposited in PubChem BioAssay by several laboratories.
